# Measurements: ChEMBL document CHEMBL1156951, “Oxazolomycins: natural product lead structures for novel antibacterials by click fragment conjugation” (2010)
# Calls of active or inactive are those of the source. The calls are words filed in the database; no cut-off is given here.
# How the values were obtained:
# Type in all cases: functional
# Escherichia coli [1] = experiment: Antibacterial activity against Escherichia coli X580 at 4 mg/ml by hole plate assay; conditions: for zone of inhibition at 4000 µg/mL: read-out: DIZ
# How it was run: (§1)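 Hole-plate bioassay with samples at 4 mg/ml in 7:3 DMSO/H₂O, loaded into wells of bioassay plates and incubated overnight at 37 °C. The read-out was inhibition zone diameter in mm (±1 mm).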
# Staphylococcus aureus = experiment: Antibacterial activity against Staphylococcus aureus NCTC 6571 at 4 mg/ml by hole plate assay; how it was run: as §1
# Escherichia coli [2] = experiment: Antibacterial activity against Escherichia coli X580 assessed as zone of diameter per molar relative to cephalosporin
# How it was run: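 Hole-plate agar diffusion: test solutions were loaded into wells of bioassay plates and incubated overnight at 37 °C. Inhibition zone diameters were measured, and relative potency was expressed as zone diameter per M of analyte against standards prepared with cephalosporin C.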
Compound,zone of inhibition at 4000 µg/mL (Escherichia coli [1]),diameter of the inhibition zone (DIZ) (Staphylococcus aureus),diameter of the inhibition zone (DIZ) (Escherichia coli [1]),zone of inhibition at 4000 µg/mL (Staphylococcus aureus; read-out: DIZ),Activity (Escherichia coli [2])
COC(=O)[C@]12CO[C@H](C(C)(C)C)N1C(=O)C(C)(C)[C@@]2(O)C#CCCCCn1cc(CNC(=O)C(C)(C)C(O)CCCCc2ccccc2)nn1 (stereo partly drawn),13 mm,inactive,–,–,–
CCCCCCCC(O)C(C)(C)C(=O)NCc1cn(CCCCC#C[C@]2(O)C(C)(C)C(=O)N[C@@]2(CO)C(=O)OC)nn1 (stereo partly drawn),–,inactive,inactive,–,–
CCCCCCCC(O)C(C)(C)C(=O)NCc1cn(CCCCC#C[C@]2(O)C(C)(C)C(=O)N3[C@@H](C(C)(C)C)OC[C@@]32C(=O)OC)nn1 (stereo partly drawn),14 mm,inactive,–,–,–
COC(=O)[C@]1(CO)NC(=O)C(C)(C)[C@@]1(O)C#CCCCCn1cc(CNC(=O)C(C)(C)C(O)CCCCc2ccccc2)nn1 (stereo partly drawn),14 mm,inactive,–,–,–
COC(=O)[C@]12CO[C@H](C(C)(C)C)N1C(=O)C(C)(C)[C@@]2(O)C#Cc1ccccc1,–,–,inactive,13 mm,–
COC(=O)[C@]1(CO)NC(=O)C(C)(C)[C@@]1(O)C#CCNC(=O)C(C)(C)C(O)c1ccccc1 (stereo partly drawn),–,inactive,inactive,–,–
COC(=O)[C@]12CO[C@H](C(C)(C)C)N1C(=O)C(C)(C)[C@@]2(O)CCCCCCO,–,inactive,inactive,–,–
COC(=O)[C@]12CO[C@H](C(C)(C)C)N1C(=O)C(C)(C)[C@@]2(O)C#CCCCCO,–,inactive,inactive,–,–
COC(=O)[C@]12CO[C@H](C(C)(C)C)N1C(=O)C(C)(C)[C@@]2(O)CCCCCc1cc(CNC(=O)C(C)(C)C(O)c2ccccc2)on1 (stereo partly drawn),–,inactive,inactive,–,–
COC(=O)[C@]12CO[C@H](C(C)(C)C)N1C(=O)C(C)(C)[C@@]2(O)C#CCCCCn1cc(CNC(=O)C(C)(C)C(O)c2ccccc2)nn1 (stereo partly drawn),14 mm,inactive,–,–,–
CC1(C)C(=O)N[C@@](CO)(C(=O)O)[C@]1(O)C#Cc1ccccc1,–,inactive,inactive,–,–
CCCCCCCC(O)C(C)(C)C(=O)NCc1cc(CCCCC[C@]2(O)C(C)(C)C(=O)N3[C@@H](C(C)(C)C)OC[C@@]32C(=O)OC)no1 (stereo partly drawn),–,inactive,inactive,–,–
COC(=O)[C@]12CO[C@H](C(C)(C)C)N1C(=O)C(C)(C)[C@@]2(O)CCCCCc1cc(CNC(=O)C(C)(C)C(O)CCCCc2ccccc2)on1 (stereo partly drawn),15 mm,inactive,–,–,–
COC(=O)[C@]1(CO)NC(=O)C(C)(C)[C@@]1(O)C#Cc1ccccc1,–,inactive,inactive,–,–
CCCCCCCCC#C[C@]1(O)C(C)(C)C(=O)N2[C@@H](C(C)(C)C)OC[C@@]21C(=O)OC,–,inactive,inactive,–,–
CCCCCCCC(O)C(C)(C)C(=O)NCc1cc(CCCCC[C@]2(O)C(C)(C)C(=O)N[C@@]2(CO)C(=O)OC)no1 (stereo partly drawn),17 mm,inactive,–,–,0.2%
COC(=O)[C@]12CO[C@H](C(C)(C)C)N1C(=O)C(C)(C)[C@@]2(O)C#CCCCCBr,14 mm,inactive,–,–,0.05%
COC(=O)[C@]1(CO)NC(=O)C(C)(C)[C@@]1(O)CCCCCc1cc(CNC(=O)C(C)(C)C(O)c2ccccc2)on1 (stereo partly drawn),13 mm,inactive,–,–,–
CCCCCCCCC#C[C@]1(O)C(C)(C)C(=O)N[C@@]1(CO)C(=O)OC,–,inactive,inactive,–,–
COC(=O)[C@]12CO[C@H](C(C)(C)C)N1C(=O)C(C)(C)[C@@]2(O)C#CCNC(=O)C(C)(C)C(O)c1ccccc1 (stereo partly drawn),17 mm,inactive,–,–,0.1%
COC(=O)[C@]1(CO)NC(=O)C(C)(C)[C@@]1(O)C#CCCCCn1cc(CNC(=O)C(C)(C)C(O)c2ccccc2)nn1 (stereo partly drawn),15 mm,inactive,–,–,–
COC(=O)[C@]1(CO)NC(=O)C(C)(C)[C@@]1(O)CCCCCc1cc(CNC(=O)C(C)(C)C(O)CCCCc2ccccc2)on1 (stereo partly drawn),14 mm,inactive,–,–,0.1%
